The values below come from ChEMBL document CHEMBL1165858, “Synthesis and biological evaluation of beta-chloro vinyl chalcones as inhibitors of TNF-alpha and IL-6 with antimicrobial activity” (Eur J Med Chem, 2010).

The test system of data set [1] is THP-1. The experiment in a line: Antiinflammatory activity in human THP1 cells assessed as inhibition of LPS-induced TNFalpha secretion at 10 uM treated 30 mins before LPS challenge measured after 24 hrs by ELISA relative to control. Type of data set: functional. A digest of the protocol:
(§1)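 THP-1 cells were grown in RPMI 1640 with 10% FBS and penicillin/streptomycin, then differentiated with PMA. Compound or vehicle (0.5% DMSO) was added for 30 min at 37 °C, followed by LPS (E. coli 0127:B8, final 1 µg/mL). After 24 h at 37 °C in 5% CO2, TNF-α and IL-6 in the supernatants were quantified by ELISA. Values are the mean of n = 2.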
Background: ELISA stands for enzyme-linked immunosorbent assay.

Data set [2] deals with Staphylococcus aureus. The experiment in a line: Antibacterial activity against Staphylococcus aureus NCIM 2120 at > 100 […] after 24 hrs by disc diffusion method. Type of data set: functional, organism-based. On the technique in general: Agar diffusion results depend on both activity and mobility in agar.
Data set [3] is described as follows: Cytotoxicity against […] at 10 uM. Type of data set: cell-based.
Data set [4] concerns Trichoderma viride. The experiment in a line: Antibacterial activity against Trichoderma viride TT at > 100 […] after 72 hrs by disc diffusion method. Type of data set: functional, organism-based.
Data set [5] relates to THP-1. The experiment in a line: Antiinflammatory activity in human THP1 cells assessed as inhibition of LPS-induced IL-6 secretion at 10 uM treated 30 mins before LPS challenge measured after 24 hrs by ELISA relative to control. It counts as functional. A digest of the protocol:
as §1

For data set [6], the system named is Candida albicans. Put plainly: Antibacterial activity against Candida albicans NCIM 3100 at > 100 […] after 72 hrs by disc diffusion method. Type of data set: functional, organism-based.
Data set [7] concerns Aspergillus niger. Put plainly: Antibacterial activity against Aspergillus niger NCIM 545 at > 100 […] after 72 hrs by disc diffusion method. It counts as functional, organism-based.
The subject of data set [8] is Escherichia coli. The experiment in a line: Antibacterial activity against Escherichia coli NCIM 2065 after 24 hrs by disc diffusion method. Type of data set: functional. The method, boiled down:
(§2)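 Paper disc diffusion (6.25 mm Whatman no.1 discs, dry-heat sterilized at 140 °C for 1 h) loaded with compounds at different concentrations in DMSO. Discs were placed in triplicate on nutrient agar seeded with fresh bacterial culture and incubated at 37 °C for 24 h, with solvent and growth controls. Zones of inhibition (mm) and MIC, the concentration completely inhibiting growth, were recorded.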

Data set [9] concerns Penicillium chrysogenum. Put plainly: Antibacterial activity against Penicillium chrysogenum NCIM 707 at > 100 […] after 72 hrs by disc diffusion method. Type of data set: functional, organism-based.
Data set [10] relates to Klebsiella pneumoniae. The experiment in a line: Antibacterial activity against Klebsiella pneumoniae NCIM 5082 at > 100 […] after 24 hrs by disc diffusion method. It counts as functional, organism-based.
Data set [11] concerns Proteus vulgaris. The experiment in a line: Antibacterial activity against Proteus vulgaris NCIM 2813 after 24 hrs by disc diffusion method. Type of data set: functional. The conditions noted are these: for MIC: Proteus vulgaris, NCIM 2813, 24 h. A digest of the protocol: as §2
In data set [12] the test system is Bacillus subtilis. Put plainly: Antibacterial activity against Bacillus subtilis NCIM 2546 after 24 hrs by disc diffusion method. It counts as functional. The method, boiled down: as §2
Data set [13] concerns Aspergillus fumigatus. The experiment in a line: Antibacterial activity against Aspergillus fumigatus NCIM 902 at > 100 […] after 72 hrs by disc diffusion method. Type of data set: functional, organism-based.
For data set [14], the system named is Escherichia coli. Put plainly: Antibacterial activity against Escherichia coli NCIM 2065 at > 100 […] after 24 hrs by disc diffusion method. It counts as functional, organism-based.
Data set [15] relates to Bacillus subtilis. Put plainly: Antibacterial activity against Bacillus subtilis NCIM 2546 at > 100 […] after 24 hrs by disc diffusion method. It counts as functional, organism-based.
The test system of data set [16] is Proteus vulgaris. Put plainly: Antibacterial activity against Proteus vulgaris NCIM 2813 at > 100 […] after 24 hrs by disc diffusion method. Type of data set: functional, organism-based.
Data set [17] has as its system Aspergillus fumigatus. The experiment in a line: Antibacterial activity against Aspergillus fumigatus NCIM 902 after 72 hrs by disc diffusion method. Type of data set: functional. A digest of the protocol: (§3)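 Agar disc diffusion against fungi. Fungi were maintained on potato dextrose agar at (25 ± 2) °C for five days before use. Compounds were dissolved in DMSO (10 mg/mL initial solutions) and loaded on discs placed on freshly seeded plates alongside a solvent control disc. Plates were held at 4 °C for 24 h for diffusion, then incubated at 37 ± 5 °C for 72 h. Zones of inhibition (mm) and MICs were recorded.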

Data set [18] concerns Klebsiella pneumoniae. Put plainly: Antibacterial activity against Klebsiella pneumoniae NCIM 5082 after 24 hrs by disc diffusion method. It counts as functional. A digest of the protocol: as §2
The test system of data set [19] is Penicillium chrysogenum. Put plainly: Antibacterial activity against Penicillium chrysogenum NCIM 707 after 72 hrs by disc diffusion method. Type of data set: functional. The conditions noted are these: for MIC: Penicillium chrysogenum, NCIM 707, 72 h. A digest of the protocol: as §3
In data set [20] the test system is Staphylococcus aureus. Put plainly: Antibacterial activity against Staphylococcus aureus NCIM 2120 after 24 hrs by disc diffusion method. As to conditions: for MIC: Staphylococcus aureus, NCIM 2120, 24 h. It counts as functional. The method, boiled down: as §2
Data set [21] concerns Trichoderma viride. Put plainly: Antibacterial activity against Trichoderma viride TT after 72 hrs by disc diffusion method. It counts as functional. The method, boiled down: as §3
The subject of data set [22] is Aspergillus niger. The experiment in a line: Antibacterial activity against Aspergillus niger NCIM 545 after 72 hrs by disc diffusion method. It counts as functional. The conditions noted are these: for MIC: Aspergillus niger, NCIM 545, 72 h. A digest of the protocol: as §3
Data set [23] relates to Candida albicans. The experiment in a line: Antibacterial activity against Candida albicans NCIM 3100 after 72 hrs by disc diffusion method. Type of data set: functional. A digest of the protocol:
as §3

Values after ≈ are worked out from the molar mass of the structure shown. Active and inactive are the calls of the source. The rule behind the calls is not given here.

Turning to `COc1cc(O)c(C(=O)/C=C/C=C(\Cl)c2cccc(Cl)c2)c(OC)c1`, the inhibition (commonly the change of the read-out against control, counted positive when it falls) at 10 µM in data set [1] turned out to be 0%; in [5], 31%. In addition, the MIC entry in [2], in data set [4], in data set [6], in data set [7], in data set [9] and in data set [10] was “inactive” in each case. In addition, in data set [13], the MIC (usually the lowest concentration found to suppress growth) is “inactive”. The Activity result in [3] is given as “Non-toxic”. Besides, the “inhibition zone (IZ)” value is reported as 16 mm in data set [8], 18 mm in data set [11] and 12 mm in data set [12]. For the same compound, the MIC was found to be 50 µg/mL (≈ 132 µM) in data set [8] (Escherichia coli, NCIM 2065, 24 h) and 25 µg/mL (≈ 65.9 µM) in [11].

As for `COc1ccc(/C(Cl)=C/C=C/C(=O)c2c(O)cc(OC)cc2OC)c(OC)c1`, the MIC entry in data set [14], in [15], in data set [16], in [6] and in data set [7] was “inactive” throughout. In addition, the results for the inhibition at 10 µM in data set [1] and in [5] were 0% and 33%, respectively. Besides, the “inhibition zone (IZ)” value in [17] turned out to be 10 mm; in [18] it was 13 mm; in data set [19] it was 14 mm; in data set [20] it was 14 mm; in data set [21] it was 10 mm. In addition, the Activity entry in [3] is listed as “Non-toxic”. The MIC in [19] and in data set [20] was 50 µg/mL (≈ 124 µM) in each case.

As to `COc1cc(O)c(C(=O)/C=C/C=C(\Cl)c2ccc(C)cc2)c(OC)c1`, the inhibition at 10 µM worked out at 17% in data set [1] and 36% in data set [5]. The “inhibition zone (IZ)” value in data set [17] is on record as 10 mm; in [18] it was 18 mm; in data set [8], 12 mm; in [11], 19 mm; in [12] it was 15 mm; in data set [20], 16 mm. Also, in data set [21], the “inhibition zone (IZ)” value stood at 13 mm. For the same compound, in [3], the Activity result is reported as “Non-toxic”. Also, the MIC in data set [18] (Klebsiella pneumoniae, NCIM 5082, 24 h) was 25 µg/mL (≈ 69.7 µM); in [11], 25 µg/mL (≈ 69.7 µM); in data set [12] (Bacillus subtilis, NCIM 2546, 24 h), 50 µg/mL (≈ 139 µM); in data set [20] it was 50 µg/mL (≈ 139 µM). Moreover, the MIC entry in [6], in data set [7] and in data set [9] was “inactive” in each case.

Consider `COc1ccc(/C(Cl)=C/C=C/C(=O)c2c(O)cc(OC)cc2OC)cc1`, for which the MIC entry in [14], in data set [15], in data set [2], in data set [4], in [6] and in [9] was “inactive” each time. For the same compound, the MIC result in [10] and in data set [13] was “inactive” throughout. For the same compound, the entries for the “inhibition zone (IZ)” value in data set [22] and in data set [11] were 16 mm and 17 mm, respectively. The MIC in data set [22] and in [11] was 50 µg/mL (≈ 133 µM) each time. In addition, the inhibition at 10 µM in data set [1] came out at 18%; in data set [5], 78%. Further, the Activity result in data set [3] is on record as “Non-toxic”.

`COc1cc(OC)cc(/C(Cl)=C/C=C/C(=O)c2c(O)cc(OC)cc2OC)c1`: the MIC result in data set [14], in data set [15], in data set [16], in data set [2] and in [10] was “inactive” throughout. Also, the “inhibition zone (IZ)” value in data set [22] turned out to be 16 mm; in [23] it was 12 mm; in data set [17] it was 14 mm; in [19], 15 mm; in [21], 14 mm. The MIC in [22] was found to be 50 µg/mL (≈ 124 µM); in data set [17] (Aspergillus fumigatus, NCIM 902, 72 h), 50 µg/mL (≈ 124 µM); in [19] it was 50 µg/mL (≈ 124 µM); in data set [21] (Trichoderma viride, TT, 72 h), 50 µg/mL (≈ 124 µM). Also, the inhibition at 10 µM came to 13% in [1] and 45% in data set [5]. Also, the Activity result in data set [3] is “Non-toxic”.
